Activity calls are given as the source filed them. The calls are words filed in the database; no cut-off is given here.
Legend:
Integrin alpha-5/beta-1 [1] = molecular target: T1, Integrin alpha-5/beta-1 (Homo sapiens, UniProt P05556+P08648); assay: Binding affinity to alpha5beta1 integrin receptor (unknown origin) incubated fro 30 mins by competitive solid-phase binding assay; assay type: protein-complex assay
How it was run: (§1)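 Competitive solid-phase binding assay using FN for αvβ3 and α5β1, giving IC50. Mean ± SEM, n=3.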

Integrin alpha-4/beta-1 [2] = molecular target: T2, Integrin alpha-4/beta-1 (Homo sapiens, UniProt P05556+P13612); assay: Activity at alpha4beta1 integrin receptor in human Jurkat E6.1 cells assessed as effect on VCAM1-induced cell adhesion pre-incubated for 30 mins; assay type: cell-based
How it was run: (§2)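 Integrin-mediated adhesion. αvβ3: SK-MEL-24 cells adhering to FN. α5β1: K562 cells adhering to FN. α4β1: Jurkat E6.1 cells adhering to VCAM-1. Values are mean ± SD, n=3.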

Integrin alpha-V/beta-3 [3] = molecular target: T3, Integrin alpha-V/beta-3 (Homo sapiens, UniProt P05106+P06756); assay: Binding affinity to alphaVbeta3 integrin receptor (unknown origin) incubated fro 30 mins by competitive solid-phase binding assay; assay type: protein-complex assay; how it was run: as §1
Integrin alpha-5/beta-1 [4] = molecular target: T1, Integrin alpha-5/beta-1; assay: Antagonist activity at alpha5beta1 integrin receptor in human K562 cells assessed as reduction in fibronectin-induced cell adhesion pre-incubated for 30 mins; assay type: cell-based; how it was run: as §2
Integrin alpha-V/beta-3 [5] = molecular target: T3, Integrin alpha-V/beta-3; assay: Activity at alphaVbeta3 integrin receptor in human SK-MEL-24 cells assessed as effect on fibronectin-induced cell adhesion pre-incubated for 30 mins; assay type: cell-based; how it was run: as §2
Integrin alpha-4/beta-1 [6] = molecular target: T2, Integrin alpha-4/beta-1; assay: Binding affinity to alpha4beta1 integrin receptor (unknown origin) incubated for 1 hr by scintillation proximity binding assay; assay type: protein-complex assay
How it was run: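 Scintillation proximity binding assay for α4β1, giving IC50. Mean ± SEM, n=3.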

Integrin alpha-5/beta-1 [7] = molecular target: T1, Integrin alpha-5/beta-1; assay: Antagonist activity at alpha5beta1 integrin receptor in human K562 cells assessed as reduction in fibronection-induced ERK1/2 phosphorylation at 1 nM to 100 nM pre-incubated for 1 hr before fibronectin stimulation for 1 hr by Western blot analysis; assay type: cell-based
How it was run: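 K562 cells (α5β1) were treated with compound and stimulated with FN. FN-induced ERK1/2 phosphorylation was quantified by band densitometry against vehicle and FN. Mean ± SEM, n=5; Newman-Keuls test after ANOVA.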

Integrin alpha-V/beta-3 [8] = molecular target: T3, Integrin alpha-V/beta-3; assay: Agonist activity at alphaVbeta3 integrin receptor in human Saos-2 cells assessed as increase in cell adhesion to wells coated with compound by passive absorption in absence of fibronectin; assay type: cell-based
How it was run: (§3)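 Compounds were coated onto wells by passive absorption, with no FN present. Adhesion of SK-MEL-24 or Saos-2 cells was compared with BSA-coated wells. Mean ± SEM from three independent experiments run in quadruplicate; Newman-Keuls test after ANOVA.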

Integrin alpha-V/beta-3 [9] = molecular target: T3, Integrin alpha-V/beta-3; assay: Agonist activity at alphaVbeta3 integrin receptor in human Saos-2 cells assessed as increase in fibronectin-induced cell adhesion at 10 ug/ml added 10 mins after pre-incubation with neutralizing antibody to integrin alphaV-subunit; assay type: cell-based
How it was run: (§4)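 Neutralizing antibody against the αv subunit was added to SK-MEL-24 or Saos-2 cells 10 min before the compounds (10 μg/mL). Adhesion was then measured.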

Integrin alpha-V/beta-3 [10] = molecular target: T3, Integrin alpha-V/beta-3; assay: Agonist activity at alphaVbeta3 integrin receptor (unknown origin) expressed in HEK293 cells assessed as induction of ERK1/2 phosphorylation at 1 nM to 100 nM incubated for 1 hr by Western blot analysis; assay type: cell-based
How it was run: (§5)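 HEK293 cells were transfected with plasmids coding αv and β3 subunits; untransfected HEK293 served as negative control and FN as positive control. ERK1/2 phosphorylation was quantified by band densitometry against vehicle. Mean ± SEM, n=5; Newman-Keuls test after ANOVA.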

[11] = molecular target: Mitogen-activated protein kinase; ERK1/ERK2 (Homo sapiens) (UniProt P27361+P28482); assay: Activation of ERK1/2 phosphorylation in HEK293 cells at 1 nM to 100 nM incubated for 1 hr by Western blot analysis; assay type: cell-based; how it was run: as §5
Integrin alpha-4/beta-1 [12] = molecular target: T2, Integrin alpha-4/beta-1; assay: Agonist activity at alpha4beta1 integrin receptor in human Jurkat E6.1 cells assessed as increase in VCAM1-induced cell adhesion pre-incubated for 30 mins; assay type: cell-based; how it was run: as §2
Integrin alpha-V/beta-3 [13] = molecular target: T3, Integrin alpha-V/beta-3; assay: Agonist activity at alphaVbeta3 integrin receptor in human Saos-2 cells assessed as increase in fibronectin-induced cell adhesion pre-incubated for 30 mins; assay type: cell-based
Integrin alpha-V/beta-3 [14] = molecular target: T3, Integrin alpha-V/beta-3; assay: Agonist activity at alphaVbeta3 integrin receptor in human SK-MEL-24 cells assessed as increase in cell adhesion to wells coated with compound by passive absorption in absence of fibronectin; assay type: cell-based; how it was run: as §3
Integrin alpha-V/beta-3 [15] = molecular target: T3, Integrin alpha-V/beta-3; assay: Agonist activity at alphaVbeta3 integrin receptor in human SK-MEL-24 cells assessed as increase in fibronectin-induced cell adhesion pre-incubated for 30 mins; assay type: cell-based; how it was run: as §2
Integrin alpha-5/beta-1 [16] = molecular target: T1, Integrin alpha-5/beta-1; assay: Activity at alpha5beta1 integrin receptor in human K562 cells assessed as effect on fibronectin-induced cell adhesion pre-incubated for 30 mins; assay type: cell-based; how it was run: as §2
Integrin alpha-V/beta-3 [17] = molecular target: T3, Integrin alpha-V/beta-3; assay: Agonist activity at alphaVbeta3 integrin receptor in human SK-MEL-24 cells assessed as increase in fibronectin-induced cell adhesion at 10 ug/ml added 10 mins after pre-incubation with neutralizing antibody to integrin alphaV-subunit; assay type: cell-based; how it was run: as §4
Integrin alpha-4/beta-1 [18] = molecular target: T2, Integrin alpha-4/beta-1; assay: Agonist activity at alpha4beta1 integrin receptor in human Jurkat E6.1 cells assessed as increase in VCAM1-induced cell adhesion at 10 ug/ml pre-incubated for 30 mins in presence of 10 ug/ml neutralizing antibody to alpha4 integrin subunit; assay type: cell-based
Integrin alpha-4/beta-1 [19] = molecular target: T2, Integrin alpha-4/beta-1; assay: Agonist activity at alpha4beta1 integrin receptor in human Jurkat E6.1 cells assessed as induction of ERK1/2 phosphorylation incubated for 1 hr by Western blot analysis; assay type: cell-based
How it was run: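 Jurkat cells (α4β1) were treated across a concentration range with VCAM-1 as positive control. ERK1/2 phosphorylation was quantified by band densitometry against vehicle. Mean ± SEM, n=5; Newman-Keuls test after ANOVA.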

Integrin alpha-5/beta-1 [20] = molecular target: T1, Integrin alpha-5/beta-1; assay: Agonist activity at alpha5beta1 integrin receptor in human K562 cells assessed as increase in fibronectin-induced cell adhesion pre-incubated for 30 mins; assay type: cell-based; how it was run: as §2

| Structure (SMILES) | IC50 (Integrin alpha-5/beta-1 [1]) [nM] | Activity (Integrin alpha-4/beta-1 [2]) [µM] | IC50 (Integrin alpha-V/beta-3 [3]) [nM] | IC50 (Integrin alpha-5/beta-1 [4]) [nM] | Activity (Integrin alpha-V/beta-3 [5]) [µM] | IC50 (Integrin alpha-4/beta-1 [6]) [nM] | Activity (Integrin alpha-5/beta-1 [16]) [µM] | also measured |
| --- | --- | --- | --- | --- | --- | --- | --- | --- |
| O=C(O)/C=C1/CC(=O)N1 | > 1000 | – | 29 | – | – | 294 | > 5 | Activity (Integrin alpha-V/beta-3 [8]): Active; Activity (Integrin alpha-V/beta-3 [9]): inactive; Activity (Integrin alpha-V/beta-3 [10]): Active; Activity [11]: inactive; EC50 (Integrin alpha-4/beta-1 [12]): 255 nM; EC50 (Integrin alpha-V/beta-3 [13]): 154 nM; Activity (Integrin alpha-V/beta-3 [14]): Active; EC50 (Integrin alpha-V/beta-3 [15]): 75.6 nM; Activity (Integrin alpha-V/beta-3 [17]): inactive |
| O=C(O)CC1CC(=O)N1 (stereo not given) | – | > 5 | – | – | – | – | – | – |
| Cc1ccccc1NC(=O)N1CCC1=O | – | – | – | – | > 5 | – | > 5 | EC50 (Integrin alpha-4/beta-1 [12]): 976 nM |
| Cc1ccccc1NC(=O)NCC(=O)O | > 1000 | > 5 | 3.4 | 3510 | – | > 1000 | – | Activity (Integrin alpha-V/beta-3 [8]): Active; Activity (Integrin alpha-V/beta-3 [9]): inactive; Activity (Integrin alpha-V/beta-3 [10]): Active; Activity [11]: inactive; EC50 (Integrin alpha-V/beta-3 [13]): 299 nM; Activity (Integrin alpha-V/beta-3 [14]): Active; EC50 (Integrin alpha-V/beta-3 [15]): 84.8 nM; Activity (Integrin alpha-V/beta-3 [17]): inactive |
| NCc1ccc(NC(=O)N2C(=O)C[C@H]2C(=O)O)cc1 | – | > 5 | – | – | > 5 | – | – | – |
| O=C(O)CNC(=O)CC1CC(=O)N1 (stereo not given) | – | > 5 | – | 1110 | > 5 | – | – | – |
| Cc1ccccc1NC(=O)N1CCC[C@H]1C(=O)O | 136 | – | > 1000 | – | – | 18.9 | – | Activity (Integrin alpha-4/beta-1 [18]): inactive; Activity (Integrin alpha-4/beta-1 [19]): Dose-dependent effect; EC50 (Integrin alpha-4/beta-1 [12]): 10 nM; EC50 (Integrin alpha-5/beta-1 [20]): 140 nM; EC50 (Integrin alpha-V/beta-3 [15]): 2880 nM |
| NCc1ccc(NC(=O)N2C(=O)C[C@@H]2C(=O)O)cc1 | – | > 5 | – | – | > 5 | – | > 5 | – |
| Cc1ccccc1NC(=O)NCCC(=O)O | > 1000 | > 5 | 9.5 | – | – | > 1000 | > 5 | Activity (Integrin alpha-V/beta-3 [8]): Active; Activity (Integrin alpha-V/beta-3 [9]): inactive; Activity (Integrin alpha-V/beta-3 [10]): Active; Activity [11]: inactive; EC50 (Integrin alpha-V/beta-3 [13]): 984 nM; Activity (Integrin alpha-V/beta-3 [14]): Active; EC50 (Integrin alpha-V/beta-3 [15]): 29.9 nM; Activity (Integrin alpha-V/beta-3 [17]): inactive |
| Cc1ccccc1NC(=O)N1C(=O)C[C@@H]1C(=O)NCCC(=O)O | 11.9 | > 5 | > 1000 | 96.9 | > 5 | > 1000 | – | – |

Further lines, with some results ahead:

| IC50 (Integrin alpha-5/beta-1 [1]) [nM] | Activity (Integrin alpha-4/beta-1 [2]) [µM] | IC50 (Integrin alpha-V/beta-3 [3]) [nM] | IC50 (Integrin alpha-5/beta-1 [4]) [nM] | Activity (Integrin alpha-V/beta-3 [5]) [µM] | IC50 (Integrin alpha-4/beta-1 [6]) [nM] | Activity (Integrin alpha-5/beta-1 [16]) [µM] | Structure (SMILES) | also measured |
| --- | --- | --- | --- | --- | --- | --- | --- | --- |
| 59.3 | > 5 | > 1000 | 41.5 | > 5 | > 1000 | – | Cc1ccccc1C(=O)N1C(=O)C[C@H]1C(=O)O | inhibition (Integrin alpha-5/beta-1 [7]): Active |
| – | > 5 | – | – | > 5 | – | > 5 | Cc1ccccc1NC(=O)N1C(=O)C[C@@H]1C(=O)O | – |
| – | – | – | – | > 5 | – | > 5 | Cc1ccccc1NC(=O)N1C(=O)CC1CC(=O)O (stereo not given) | – |
| – | > 5 | – | – | > 5 | – | – | Cc1ccccc1NC(=O)N1C(=O)CC1CC(=O)NCC(=O)O (stereo not given) | – |
| 409 | > 5 | > 1000 | 419 | > 5 | > 1000 | – | Cc1ccccc1C(=O)N1C(=O)CC1CC(=O)O (stereo not given) | – |

From ChEMBL document CHEMBL4321835, “Could Dissecting the Molecular Framework of β-Lactam Integrin Ligands Enhance Selectivity?” (J Med Chem, 2019)
